Only some compounds are listed: those with a hit (about 2.9% of all), similar ones and a draw of the others.
Apaf1 inhib – inhibitors of human Apaf-1 apoptosome. O14727. reconstituted apoptosome caspase-3 activity, DEVD-Rh110 fluorescence. inhibition, % at 20 µM. hit rate 0.71% among 330,000; active = inhibition of at least 40% at 20 µM
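Material: reconstituted apoptosome with Apaf-1, cytochrome c, caspase-9, procaspase-3, dATP / Buffer or medium: pH 7.5 Hepes buffer with CHAPS, BSA, DTT / Also added: cytochrome c with DEVD-Rh110 / Schedule: compound with Apaf-1, dATP, procaspase-3 30 min, then 50 min reaction, room temperature / Technique: rhodamine 110 fluorescence at Ex 480/Em 540 nm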
SENP6 inh – inhibitors of human SENP6 protease | AID 2599 | hit rate 1.8% among 330,000 | Recombinant SENP6 catalytic domain, aminoluciferin luminescence | Q9GZR1 | inhibition, % at 10 µM;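 active = inhibition above about 50% at the single tested dose, limit read from the data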
Target sequence (Q9GZR1 628-1112 limits assumed): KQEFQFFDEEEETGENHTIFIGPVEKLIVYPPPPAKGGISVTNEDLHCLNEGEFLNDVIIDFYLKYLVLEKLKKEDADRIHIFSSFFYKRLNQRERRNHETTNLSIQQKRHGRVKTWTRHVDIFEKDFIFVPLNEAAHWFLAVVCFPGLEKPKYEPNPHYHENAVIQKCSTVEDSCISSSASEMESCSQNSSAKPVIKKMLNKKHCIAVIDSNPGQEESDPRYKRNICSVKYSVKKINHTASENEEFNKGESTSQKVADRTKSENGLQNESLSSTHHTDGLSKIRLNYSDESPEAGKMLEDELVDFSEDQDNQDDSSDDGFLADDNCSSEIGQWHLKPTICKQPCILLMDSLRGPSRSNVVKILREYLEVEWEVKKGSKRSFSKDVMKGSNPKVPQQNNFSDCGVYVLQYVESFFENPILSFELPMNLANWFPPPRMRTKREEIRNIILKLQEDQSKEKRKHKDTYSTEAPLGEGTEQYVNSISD
SENP8 block-1 – SENP8 protease inhibition; Q96LD8; purified SENP8, Z-RLRGG-aminoluciferin cleavage, luminescence; inhibition, % at 10 µM; hit rate 1.2% among 330,000; AID 2540; in the data active = inhibition above about 50%
SENP1 FRET inh – SENP1 (human) catalytic domain inhibition. Q9P0U3. recombinant SENP1 catalytic domain, CyPet-SUMO1-YPet FRET cleavage. inhibition, % at 10 µM. hit rate 0.21% among 360,000;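 active = inhibition at least 30% at 10 µM, raw YFP signal under a set limit, fluorescence ratio 0.5 to 1.5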
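Test system: human SENP1 catalytic domain; medium: Tris pH 8 buffer plus EDTA, NaCl, BME, BSA, NP40, catalase; incubation: 50 min reaction at room temperature; technique: FRET, CFP and YFP emission; controls: no-enzyme low control and enzyme-plus-DMSO high control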
SENP7 inh – SENP7 protease inhibition | Q9BQF6 | recombinant SENP7, Z-RLRGG-aminoluciferin luminescence, 40 min | inhibition, % at 5 µM | hit rate 1.5% among 330,000 | AID 434973;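 active = inhibition above about 50% at the single test dose, limit read from the data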
SENP8 block-2 – blocks human SENP8 cleavage of Nedd8 substrate. recombinant SENP8, Nedd8 substrate fluorescence. inhibition, % at 20 µM. hit rate 0.64% among 360,000. AID 602440; in the data active = inhibition mostly above about 40%, no sharp cut-off; inactive = mostly below about 27%
SENP8 confirm – confirmation of human SENP8 protease inhibitors. shares compounds with SENP7 inh. Recombinant SENP8, Z-RLRGG-aminoluciferin luminescence, 60 min. inhibition, % at 12.5 µM. hit rate 40% among 6,200. AID 488912;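 active = mean inhibition across replicates above about 50%, limit read from the data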
SENP6 conf – human SENP6 inhibition, confirmed; shares compounds with SENP7 inh; recombinant SENP6, Z-RLRGG-aminoluciferin luminescence; inhibition, % at 12.5 µM; hit rate 58% among 6,200
SENP7 conf – human SENP7 inhibition, confirmed; shares compounds with SENP7 inh; inhibition, % at 12.5 µM; hit rate 69% among 6,200; recombinant SENP7, Z-RLRGG-aminoluciferin luminescence, 40 min
Casp3 select – caspase-3 inhibition (SENP selectivity assay) | purified caspase-3, Z-DEVD-aminoluciferin luminescence, 60 min | AID 488918 | hit rate 60% among 6,200 | inhibition, % at 12.5 µM | shares compounds with SENP7 inh;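 active = mean inhibition above about 50%, limit read from the data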
Target sequence (P42574 28-227 limits assumed): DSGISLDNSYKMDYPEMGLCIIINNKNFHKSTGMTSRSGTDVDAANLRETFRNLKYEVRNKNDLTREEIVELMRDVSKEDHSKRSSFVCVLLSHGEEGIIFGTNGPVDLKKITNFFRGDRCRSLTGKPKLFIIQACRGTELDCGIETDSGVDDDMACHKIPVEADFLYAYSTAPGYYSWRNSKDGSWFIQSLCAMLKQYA
Luc interf – interferes with luciferase luminescence in SENP counter-screen | shares compounds with SENP7 inh | inhibition, % at 12.5 µM | hit rate 39% among 6,200 | Pre-incubated SENP8/Z-RLRGG-aminoluciferin, luciferase luminescence interference;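 active = mean inhibition above about 50% when retested at one dose, limit read from the data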
A number is an active result; i = inactive; nt = no result shown.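 The calls were made as follows, unless noted: active = mean inhibition above about 50% in the one-dose retest (limit read from the data); inactive = the rest.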

SMILES	Apaf1 inhib	SENP6 inh	SENP8 block-1	SENP1 FRET inh	SENP7 inh	SENP8 block-2	SENP8 confirm	SENP6 conf	SENP7 conf	Casp3 select	Luc interf
CCc1ccc(C(=O)/C=C/c2cnn(C)c2C)s1	i	53.8	i	i	i	i	i	i	i	i	i
O=C1/C(=C/Nc2cccc([N+](=O)[O-])c2)CCc2ccccc21	i	i	61	i	i	i	i	81	92	60	i
Cc1ccc(Cn2ccsc2=NC(=O)COC(=O)c2ccc(O)cc2O)cc1	i	74	i	i	i	i	57	55	79	i	i
O/N=C(/CCc1ccccc1)c1ccc2c(c1)OCCO2	i	i	i	i	52.3	i	69.6	68.8	87.6	i	72.2
COC/C=C/C1=CC2=CC(=O)C(C)(OC(=O)c3cnc4ccccc4n3)C(=O)C2=CN1Cc1ccc(OC)cc1 (stereo unspecified)	i	i	i	i	i	i	nt	nt	nt	nt	nt
CC(C)C[C@H]1COc2cc(N(C)CCO)ccc2S(=O)(=O)N1	nt	nt	nt	i	nt	i	nt	nt	nt	nt	nt
Cc1ccc(C(=O)O/N=C(\N)c2ccccc2)c(Cl)c1	i	99	97	i	99	i	i	i	i	i	i
CSc1ccc(OC2(C)CCN(Cc3ccc(C(C)C)cc3)C2)cc1 (stereo unspecified)	nt	nt	nt	i	nt	i	nt	nt	nt	nt	nt
NC(=O)c1ccccc1OCc1nc2ccccc2s1	i	i	i	i	i	i	nt	nt	nt	nt	nt
Cc1[nH]n(C(N)=S)c(=O)c1N=Nc1cc(-c2ccc(Br)cc2)[nH]n1	i	69	55	i	i	i	i	i	i	i	i
O=C(COC(=O)c1ccccc1)c1ccc(Br)cc1	i	86	83	i	i	i	i	64	87	63	i
CCOc1ccc(OCCSc2nc(C)cc(=O)[nH]2)cc1	i	66	70	i	51	i	i	72	61	79	i
O=C1/C(=C/c2ccco2)Cc2ccccc21	i	66	i	i	i	i	i	67	90	72	i
COc1cccc(C(=O)/C=C2\Sc3ccccc3N2C)c1	i	i	60	i	i	i	i	73	93	73	i
N#Cc1ccc(C(=O)Nc2ccc3ccccc3c2)cc1	i	i	i	i	72	i	i	i	81	59	i
CC(C)(C)c1ccc(OCc2nc(-c3ccccn3)no2)c(Br)c1	i	59	i	i	i	i	i	57	74	i	i
Cc1ccc(C(=O)OCC(=O)NC(C)c2ccccc2)cc1C (stereo unspecified)	i	i	i	i	i	i	nt	nt	nt	nt	nt
Cc1nnsc1C(=O)N/N=C/c1ccc(OC(F)(F)F)cc1	i	i	i	i	55	i	i	i	i	i	i
O=C(N/N=C/c1cccs1)c1[nH]ncc1Br	i	76	i	i	76	i	61	58	86	90	68
CCNc1nc(NCC)nc(N(C)/N=C/c2ccco2)n1	i	i	i	i	i	i	nt	nt	nt	nt	nt
O=C(CSc1ccc(Cl)cc1)Nc1ccccc1Oc1ccccc1	i	i	i	i	i	i	nt	nt	nt	nt	nt
CCCN(C(=O)/C=C/c1ccc(S(=O)(=O)N(CC)CC)cc1)C1CCS(=O)(=O)C1 (stereo unspecified)	i	i	i	i	i	i	nt	nt	nt	nt	nt
O=c1c2cc([N+](=O)[O-])cc([N+](=O)[O-])c2[nH]n1-c1ccccc1	i	64.5	i	i	i	i	54.9	50.6	78.9	71.3	73.0
O=C1C(=C2SCCCS2)CC/C1=C\c1ccc(F)cc1	i	95	96	i	99	i	i	68	63	84	i
COc1ccc2nc(NC(=S)N(C)C)sc2c1	i	81	67	i	76	i	80	79	94	69	79
SMILES	Apaf1 inhib	SENP6 inh	SENP8 block-1	SENP1 FRET inh	SENP7 inh	SENP8 block-2	SENP8 confirm	SENP6 conf	SENP7 conf	Casp3 select	Luc interf
N#Cc1ccsc1NC(=O)CSc1nncs1	i	95	95	i	97	i	97	97	102	98	84
COc1ccc(-c2csc(-n3cccn3)n2)cc1	i	81	72	i	80	i	i	79	96	65	69
COc1n[nH]c(C(=O)Nc2cc(Cl)ccc2Cl)c1[N+](=O)[O-]	i	55	i	i	i	i	i	i	i	i	i
C=CCNC(=O)c1ccc(NC(=O)C2=CSCCO2)cc1	i	72.6	68.9	i	76.9	i	74.3	72.5	92.7	90.5	72.8
Cc1ccc(C2=NN(CC(=O)NCCC(C)C)C(=O)CC2)cc1	i	i	i	i	i	i	nt	nt	nt	nt	nt
O=C(c1ccccc1)c1ccc2c(c1)OCCOCCOCCO2	i	i	i	i	i	i	nt	nt	nt	nt	nt
CCCc1c(C(=O)N/N=C(\C)c2ccccn2)nnn1-c1nonc1N	nt	nt	nt	i	nt	i	nt	nt	nt	nt	nt
COc1cccc(C(=O)Cn2c(NCCO)nc3ccccc32)c1	i	i	i	i	i	i	nt	nt	nt	nt	nt
CCN1C(=O)/C(=C2\SC(N3CCOCC3)=NC2=O)c2ccccc21	i	i	i	i	i	i	nt	nt	nt	nt	nt
O=C(C1CCOCC1)N1CCCC(N2CCN(c3cccc(C(F)(F)F)c3)CC2)C1 (stereo unspecified)	i	i	i	i	i	i	nt	nt	nt	nt	nt
O=C(Nc1ccc(N2CCCCC2)cc1)c1ccccn1	i	101.0	94.6	i	100.3	i	95.0	98.4	102.8	97.7	75.6
O=C(COc1ccc([N+](=O)[O-])cc1)NC(=O)NC1CCS(=O)(=O)C1 (stereo unspecified)	i	i	i	i	i	i	nt	nt	nt	nt	nt
CC1CCC(NC(=O)C(NS(=O)(=O)c2ccc(Br)cc2)C(C)C)CC1 (stereo unspecified)	nt	nt	nt	i	nt	i	nt	nt	nt	nt	nt
C[C@@H]1CN([C@H](C)CO)S(=O)(=O)c2ccc(Br)cc2O[C@H]1CN(C)C(=O)C1CC1	nt	nt	nt	i	nt	i	nt	nt	nt	nt	nt
CN(C)CCCN(C(=O)COc1ccc(Cl)cc1)c1nc2ccc(F)cc2s1	i	54.7	i	i	i	i	i	i	i	i	i
Cc1ccc(C2=NN(C(=O)CCl)C(c3ccco3)C2)o1 (stereo unspecified)	i	i	i	i	i	i	nt	nt	nt	nt	nt

High-throughput results as filed in PubChem BioAssay.
